Active and inactive are the calls of the source. No cut-off for these calls is given here.
Tests used:
[1] = target: NAD(P)H dehydrogenase [quinone] 1 (Homo sapiens) (UniProt P15559); assay: Activity of human NQO1 assessed as initial rate of compound reduction per mg of protein at 25 uM in presence of NADH by cytochrome c reduction assay
How it was run: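 Recombinant human NQO1 (0.1–3 µg) with cytochrome c 70 µM as terminal electron acceptor, NADH 1 mM, substrate 25 µM in 25 mM Tris-HCl pH 7.4 containing 0.7 mg/mL BSA and 0.1% Tween-20, room temperature, started with NADH. A550 followed; initial rate from linear 0–30 s segment, ε 21.1 mM⁻¹ cm⁻¹, µmol cytochrome c/min/mg NQO1; at least triplicate.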

BE [2] = assay: Cytotoxicity against human BE cells expressing human NQO1 after 3 to 5 days by MTT assay; format: functional, cell-based
How it was run: (§1)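 BE colon adenocarcinoma cells and NQO1-transfected BE-NQ cells (337 nmol/min/mg protein, DCPIP) in MEM with 10% FBS, 37 °C, 5% CO2. Seeded 10,000 cells/mL, attached 16 h, exposed 2 h, then washed out into fresh medium for 3–5 days. MTT 50 µg, 4 h, formazan in DMSO, A560; IC50 from semi-log plots of percent control.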

BE [3] = assay: Cytotoxicity against NQO1 deficient human BE cells after 3 to 5 days by MTT assay; format: functional, cell-based; how it was run: as §1
BE [4] = assay: Selectivity index, ratio of IC50 for NQO1 deficient human BE cells to IC50 for human BE cells expressing human NQO1
A549 [5] = assay: Inhibition of clonogenic survival of human A549 cells at 100 nM; format: functional
BE [6] = assay: Selectivity index, ratio of IC50 for human BE cells expressing human NQO1 to IC50 for NQO1 deficient human BE cells; format: functional
A549 [7] = assay: Suppression of clonogenic survival of human A549 cells at <100 nM; format: functional, cell-based

Sequence of NAD(P)H dehydrogenase [quinone] 1 (Homo sapiens) (P15559 whole entry): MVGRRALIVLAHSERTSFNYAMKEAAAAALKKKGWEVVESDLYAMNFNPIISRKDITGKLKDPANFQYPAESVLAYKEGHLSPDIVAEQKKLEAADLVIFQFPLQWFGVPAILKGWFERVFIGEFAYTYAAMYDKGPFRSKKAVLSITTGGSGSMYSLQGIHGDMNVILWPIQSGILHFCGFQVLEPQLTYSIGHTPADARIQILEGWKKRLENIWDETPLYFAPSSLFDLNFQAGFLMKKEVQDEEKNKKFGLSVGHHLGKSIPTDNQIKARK

With `COC(=O)c1nc(-c2ccc3c(n2)C(=O)C(N)=CC3=O)c2[nH]c3ccc(O)cc3c2c1C` the Activity [1] was 31 µmol/min, the IC50 (BE [2]) was 5.7 µM and the IC50 (BE [3]) was 14 µM. For the same compound, the “Ratio IC50” value (BE [4]) was 2.5.
With `CCCCOC(=O)c1cc2c([nH]c3ccccc32)c(-c2ccc3c(n2)C(=O)C(NC(=O)CCC(=O)O)=CC3=O)n1` the Activity [1] was 5.2 µmol/min, the IC50 (BE [2]) was 7.6 µM and the IC50 (BE [3]) was 12 µM. The “Ratio IC50” value (BE [4]) was 1.6.
`CCOC(=O)c1cc2c([nH]c3ccccc32)c(-c2ccc3c(n2)C(=O)C(NC(C)=O)=CC3=O)n1` gave an Activity [1] of 3.6 µmol/min, an IC50 (BE [2]) of 10 µM and an IC50 (BE [3]) of 13 µM. The “Ratio IC50” value (BE [4]) was 1.3.
`N=C1C=C(O)c2ccc(-c3nc(C(N)=O)cc4c3[nH]c3ccccc34)nc2C1=O` showed an inhibition at 0.1 µM (A549 [5]) of 100%.
In the case of `CCOC(=O)c1cc2c([nH]c3ccccc32)c(-c2ccc3c(n2)C(=O)C(N)=C(Cl)C3=O)n1`, the Activity [1] is reported as 6.9 µmol/min, the IC50 (BE [2]) is reported as greater than 50 µM and the IC50 (BE [3]) is reported as greater than 50 µM.
`CCC(C)OC(=O)c1cc2c([nH]c3ccccc32)c(-c2ccc3c(n2)C(=O)C(NC(C)=O)=CC3=O)n1` (stereo not given) gave an Activity [1] of 3.9 µmol/min, an IC50 (BE [2]) of 40 µM and an IC50 (BE [3]) of 33 µM. The “Ratio IC50” value (BE [6]) was 0.8.
For `COC(=O)c1cc2c([nH]c3ccccc32)c(-c2ccc3c(n2)C(=O)C(NC=O)=CC3=O)n1`, the Activity [1] was 20 µmol/min, the IC50 (BE [2]) was 10 µM and the IC50 (BE [3]) was 14 µM. The “Ratio IC50” value (BE [4]) was 1.4.
Work on `COC(=O)c1cc2c([nH]c3ccccc32)c(-c2ccc3c(n2)C(=O)C(N)=CC3=O)n1` yielded an Activity [1] of 28 µmol/min, an IC50 (BE [2]) of 22 µM and an IC50 (BE [3]) of 45 µM. For the same compound, the “Ratio IC50” value (BE [4]) was 2.
In the case of `COC(=O)c1nc(-c2ccc3c(n2)C(=O)C(N)=C(OC)C3=O)c2[nH]c3ccccc3c2c1C`, the inhibition (A549 [7]) is reported as “Active”.
Compound `NC1=CC(=O)c2ccc(-c3nc(C(=O)NCCO)cc4c3[nH]c3ccccc34)nc2C1=O` has an Activity [1] of 26 µmol/min, an IC50 (BE [2]) of 1.1 µM and an IC50 (BE [3]) of 1.1 µM. The “Ratio IC50” value (BE [4]) was 1.
Compound `COC(=O)c1nc(-c2ccc3c(n2)C(=O)C(NC(=O)c2ccco2)=CC3=O)c2[nH]c3ccccc3c2c1C` has an Activity [1] of 5.8 µmol/min, an IC50 (BE [2]) greater than 50 µM and an IC50 (BE [3]) greater than 50 µM.
Work on `COC(=O)c1cc2c([nH]c3ccccc32)c(-c2ccc3c(n2)C(=O)C(NC(=O)C(C)C)=CC3=O)n1` yielded an Activity [1] of 0.04 µmol/min, an IC50 (BE [2]) greater than 50 µM and an IC50 (BE [3]) greater than 50 µM.
`CCCOC(=O)c1cc2c([nH]c3ccccc32)c(-c2ccc3c(n2)C(=O)C(NC(C)=O)=CC3=O)n1` showed an Activity [1] of 6.8 µmol/min, an IC50 (BE [2]) of 2.4 µM and an IC50 (BE [3]) of 3.2 µM. For the same compound, the “Ratio IC50” value (BE [4]) was 1.3.
`CC(=O)NC1=CC(=O)c2ccc(-c3nc(C(=O)N4CCN(Cc5ccccc5)CC4)cc4c3[nH]c3ccccc34)nc2C1=O` showed an Activity [1] of 8.7 µmol/min, an IC50 (BE [2]) of 9.8 µM and an IC50 (BE [3]) of 6.5 µM. The “Ratio IC50” value (BE [4]) was 0.7.
For `CC(=O)NC1=CC(=O)c2ccc(-c3nc(C(=O)NCC(O)CO)cc4c3[nH]c3ccccc34)nc2C1=O` (stereo not given), the Activity [1] was 36 µmol/min, the IC50 (BE [2]) was 18 µM and the IC50 (BE [3]) was greater than 50 µM. The “Ratio IC50” value (BE [4]) was greater than 2.8.
For `CC(=O)NC1=CC(=O)c2ccc(-c3nc(C(=O)N4CCCC4)cc4c3[nH]c3ccccc34)nc2C1=O`, the Activity [1] was 43 µmol/min, the IC50 (BE [2]) was 6.2 µM and the IC50 (BE [3]) was 13 µM. For the same compound, the “Ratio IC50” value (BE [4]) was 2.1.
`COC(=O)c1[nH]c(-c2ccc3c(n2)C(=O)C(=N)C(Cl)=C3O)c2nc3ccccc3c-2c1C` was tested, and the inhibition (A549 [7]) was “Active” and the inhibition at 0.1 µM (A549 [5]) was 70%.
`CC(C)CCOC(=O)c1cc2c([nH]c3ccc(O)cc32)c(-c2ccc3c(n2)C(=O)C(N)=CC3=O)n1` gave an Activity [1] of 2.9 µmol/min, an IC50 (BE [2]) greater than 50 µM and an IC50 (BE [3]) greater than 50 µM.
For `COC(=O)c1cc2c([nH]c3ccccc32)c(-c2ccc3c(n2)C(=O)C(NC(C)=O)=CC3=O)n1`, the inhibition (A549 [7]) was “Active”.
With `O=C(CCl)NC1=CC(=O)c2ccc(-c3nc(C(=O)N4CCCC4)cc4c3[nH]c3ccccc34)nc2C1=O` the Activity [1] was 34 µmol/min, the IC50 (BE [2]) was 3 µM and the IC50 (BE [3]) was 8 µM. The “Ratio IC50” value (BE [4]) was 2.7.
With `NC1=CC(=O)c2ccc(-c3nc(C(=O)N4CCOCC4)cc4c3[nH]c3ccccc34)nc2C1=O` the Activity [1] was 103 µmol/min, the IC50 (BE [2]) was 2 µM and the IC50 (BE [3]) was 18 µM. For the same compound, the “Ratio IC50” value (BE [4]) was 9.
`CC(=O)NC1=CC(=O)c2ccc(-c3nc(C(=O)NCCO)cc4c3[nH]c3ccccc34)nc2C1=O` gave an Activity [1] of 2.2 µmol/min, an IC50 (BE [2]) greater than 50 µM and an IC50 (BE [3]) greater than 50 µM.
In the case of `NC1=CC(=O)c2ccc(-c3nc(C(=O)N4CCCC4)cc4c3[nH]c3ccccc34)nc2C1=O`, the Activity [1] is reported as 35 µmol/min, the IC50 (BE [2]) is reported as 45 µM and the IC50 (BE [3]) is reported as greater than 50 µM. The “Ratio IC50” value (BE [4]) was greater than 1.1.
Compound `CCOC(=O)c1cc2c([nH]c3ccc(O)cc32)c(-c2ccc3c(n2)C(=O)C(NC(C)=O)=CC3=O)n1` has an Activity [1] of 21 µmol/min, an IC50 (BE [2]) of 4.8 µM and an IC50 (BE [3]) of 4 µM. For the same compound, the “Ratio IC50” value (BE [4]) was 0.8.
In the case of `COC(=O)c1[nH]c(-c2ccc3c(n2)C(=O)C(NC(C)=O)=CC3=O)c2nc3ccccc3c-2c1C`, the inhibition (A549 [7]) is reported as “Active”.
With `NC(=O)c1cc2c([nH]c3ccccc32)c(-c2ccc3c(n2)C(=O)C(NC(=O)CCl)=CC3=O)n1` the Activity [1] was 13 µmol/min, the IC50 (BE [2]) was 5.8 µM and the IC50 (BE [3]) was 12 µM. The “Ratio IC50” value (BE [4]) was 2.1.

— ChEMBL document CHEMBL1157581, “Synthesis, metabolism and in vitro cytotoxicity studies on novel lavendamycin antitumor agents” (Bioorg Med Chem, 2010)
